The target of the first data set is T1, Interleukin-5 receptor subunit alpha (Mus musculus) (UniProt P21183).
T1 sequence (whole entry): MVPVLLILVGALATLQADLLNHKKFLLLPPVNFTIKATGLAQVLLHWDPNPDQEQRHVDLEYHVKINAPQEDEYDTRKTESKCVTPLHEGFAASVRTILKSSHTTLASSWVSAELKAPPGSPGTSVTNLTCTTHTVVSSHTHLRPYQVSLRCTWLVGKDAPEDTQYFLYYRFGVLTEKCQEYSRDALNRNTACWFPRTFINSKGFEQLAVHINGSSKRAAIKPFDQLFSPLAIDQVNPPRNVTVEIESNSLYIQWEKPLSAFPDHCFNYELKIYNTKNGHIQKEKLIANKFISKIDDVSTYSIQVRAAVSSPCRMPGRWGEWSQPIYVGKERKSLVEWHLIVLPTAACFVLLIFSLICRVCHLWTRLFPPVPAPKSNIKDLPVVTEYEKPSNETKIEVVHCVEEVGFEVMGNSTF
Description: Inhibition of IL-5 receptor in mouse pro-B Y16 cells assessed as decrease in mIL-5 dependent cell proliferation at 30 uM after 48 hrs in presence of 3 units/ml mIL-5 by WST-1 assay relative to control. It is filed as cell-based.
Details: not given
The method in brief: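 Y16 murine early B-cell line was maintained in RPMI-1640 with 8% FBS and 3 units/mL mIL-5. Cells were washed twice in Hanks', resuspended without IL-5 (viability >95%), and plated at 1 × 10⁴ cells per well. A 3 units/mL mIL-5 solution and sample were added. Control wells received medium in place of sample; blank wells received medium in place of mIL-5. After 48 h at 37 °C, WST-1 was added for 2–4 h and A450 was read.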
Regarding `CN(CCO)Cc1nc2c(OCC3CCCCC3)cccc2[nH]1`, the inhibition turned out to be 42%.

In the case of `COc1ccc(CN(CCO)Cc2nc3c(OCC4CCCCC4)cccc3[nH]2)cc1`, the inhibition worked out at 73.3%. For `OCCCCCNCc1nc2c(OCC3CCCCC3)cccc2[nH]1`, the inhibition worked out at 23.7%. As for `OCCN(Cc1nc2c(OCC3CCCCC3)cccc2[nH]1)C1CCCCC1`, the inhibition is 24%.

As to `OCC(Cc1ccccc1)NCc1nc2c(OCC3CCCCC3)cccc2[nH]1` (stereo unspecified), the inhibition was found to be 81%. In the case of `OCCN(Cc1ccc(Cl)cc1)Cc1nc2c(OCC3CCCCC3)cccc2[nH]1`, the inhibition was 96%. `COc1ccc(CNCc2nc3c(OCC4CCCCC4)cccc3[nH]2)cc1`: the inhibition turned out to be 43.3%. The same measure, in the same setting: in the case of `c1ccc(NCc2nc3c(OCC4CCCCC4)cccc3[nH]2)cc1` it was 25%.

`OCCN(Cc1ccccc1)Cc1nc2c(OCC3CCCCC3)cccc2[nH]1`: the inhibition came to 62.3%.

`CCCN(CCO)Cc1nc2c(OCC3CCCCC3)cccc2[nH]1`: the inhibition amounted to 63%. As to `CCN(CCO)Cc1nc2c(OCC3CCCCC3)cccc2[nH]1`, the inhibition amounted to 34.7%. In the case of `CCCC(CO)NCc1nc2c(OCC3CCCCC3)cccc2[nH]1` (stereo unspecified), the inhibition was determined as 73.3%. Regarding `OCCCCNCc1nc2c(OCC3CCCCC3)cccc2[nH]1`, the inhibition worked out at 44.3%. Turning to `OCCN(Cc1ccncc1)Cc1nc2c(OCC3CCCCC3)cccc2[nH]1`, the inhibition was 43.3%. On the same count and under the same terms, the figure for `OCCNCc1nc2c(OCC3CCCCC3)cccc2[nH]1` is 63.3%; for `OCC(CC1CCCCC1)NCc1nc2c(OCC3CCCCC3)cccc2[nH]1` (stereo unspecified) it is 94.7%; for `OCCC(NCc1nc2c(OCC3CCCCC3)cccc2[nH]1)c1ccccc1` (stereo unspecified) it is 64.7%.

For the molecule `OCC(NCc1nc2c(OCC3CCCCC3)cccc2[nH]1)c1ccccc1` (stereo unspecified), the inhibition was 77.7%. As for `CC(C)(CO)NCc1nc2c(OCC3CCCCC3)cccc2[nH]1`, the inhibition is 54.7%. Turning to `CCC(CO)NCc1nc2c(OCC3CCCCC3)cccc2[nH]1` (stereo unspecified), the inhibition worked out at 94.3%. `OCCN(Cc1nc2c(OCC3CCCCC3)cccc2[nH]1)CC1CCCCC1`: the inhibition was 76.7%. In the case of `CC(C)N(CCO)Cc1nc2c(OCC3CCCCC3)cccc2[nH]1`, the inhibition was 10%. Take `COc1ccc(NCc2nc3c(OCC4CCCCC4)cccc3[nH]2)cc1`: the inhibition stood at 20.3%.

For `OCCCNCc1nc2c(OCC3CCCCC3)cccc2[nH]1`, the inhibition turned out to be 52.7%. As to `c1ccc(CNCc2nc3c(OCC4CCCCC4)cccc3[nH]2)cc1`, the inhibition was found to be 49.3%.

A further data set deals with T1, Interleukin-5 receptor subunit alpha (Mus musculus). Description: Inhibition of IL-5 receptor in mouse pro-B Y16 cells assessed as decrease in mIL-5 dependent cell proliferation at 50 uM after 48 hrs in presence of 3 units/ml mIL-5 by WST-1 assay relative to control. It is filed as cell-based.
Details: not given
In the case of `O=c1c(-c2ccc(O[C@@H]3O[C@H](CO)[C@@H](O)[C@H](O)[C@H]3O)cc2)coc2cc(O)cc(O)c12`, the inhibition is 79.1%. As for `CCCC1O[C@@H]2C[C@H]3[C@@H]4CCC5=CC(=O)C=C[C@]5(C)[C@H]4[C@@H](O)C[C@]3(C)[C@]2(C(=O)CO)O1` (stereo partly specified), the inhibition came to 70.2%.

Test system in another data set: not listed separately
The experiment in a line: Cytotoxicity against human HCC1395BL cells assessed as inhibition of cell viability at 30 uM measured after 48 hrs by MTT assay. It is filed as cell-based. Particulars: read-out: INH. The method in brief: (§1)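 HCC1395 BL or NCI-BL1184 normal B lymphoblasts were cultured in RPMI-1640 or IMDM with 10% FBS at 37 °C and 5% CO₂, with serum but no IL-5. Cells were exposed to compound for 48 h, then to 0.5 mg/mL MTT for a further 3 h. Values are the mean ± SD of three independent measurements.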
In the case of `OCC(CC1CCCCC1)NCc1nc2c(OCC3CCCCC3)cccc2[nH]1` (stereo unspecified), the cytotoxicity at 48 h, 30 µM was determined as 12.5%.

Consider `CCC(CO)NCc1nc2c(OCC3CCCCC3)cccc2[nH]1` (stereo unspecified), for which the cytotoxicity at 48 h, 30 µM was 7.5%.

Test system in another data set: not listed separately
The experiment in a line: Cytotoxicity against human NCI-BL1184 cells assessed as inhibition of cell viability at 30 uM measured after 48 hrs by MTT assay. The data set is classed as cell-based. Particulars: read-out: INH. The method in brief:
as §1
Take `OCC(CC1CCCCC1)NCc1nc2c(OCC3CCCCC3)cccc2[nH]1` (stereo unspecified): the cytotoxicity at 48 h, 30 µM turned out to be 9.8%.

Take `CCC(CO)NCc1nc2c(OCC3CCCCC3)cccc2[nH]1` (stereo unspecified): the cytotoxicity at 48 h, 30 µM was found to be 10.2%.

These data come from ChEMBL document CHEMBL4364327, “Discovery of benzimidazole analogs as a novel interleukin-5 inhibitors” (Eur J Med Chem, 2019).
